Screening results as filed in PubChem.
Shown are actives, neighbours in structure and some others; about 2.2% of the full set was active somewhere.
Exocytosis inh = lytic granule exocytosis inhibition; inhibition, % at 10 µM; AID 651702; hit rate 0.66% among 360,000; TALL-104 LAMP-1 surface exposure, flow cytometry; cells stimulated with thapsigargin and PMA;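 active means inhibition above about 55%, limit read from the data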
ASAP1 GAP inh = ASAP1 ArfGAP inhibition; hit rate 0.19% among 360,000; Q9ULH1; ASAP1-stimulated ARF1 GTP hydrolysis, GDP FP detection; inhibition, % at 16.5 µM; AID 624377; in the data active means inhibition above about 25%;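 further: 0% = vehicle with enzyme and substrate and 100% = no enzyme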
V-ATPase pH = yeast V-ATPase proton transport regulation by pHLuorin | response, % at 10 µM | S. cerevisiae, pHLuorin cytosolic pH fluorescence | hit rate 0.37% among 350,000; in the data active means response mostly above about 7.3%, no sharp cut-off; inactive means mostly below about 5.4%; further: actives read high
ARFGAP1 inh = rat ARFGAP1 inhibition; Q62848; Arfgap1-stimulated ARF1 GTP hydrolysis, GDP FP detection; inhibition, % at 16.5 µM; hit rate 0.26% among 360,000;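 active means inhibition above a per-plate limit, mean inhibition of low control wells plus 3 SD, cut at about 25% in these data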;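 further: 0% = DMSO wells with enzyme and 100% = wells lacking Arfgap1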
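Material – truncated rat Arfgap1 GAP domain · Buffer or medium – HEPES-based buffer, pH 7.5 · Reagent – human ARF1(Δ1-17)-GTP substrate · Dosing – 16.5 µM single point, 1.26% DMSO · Schedule – GTP hydrolysis reaction 2 h at 25 °C · Technique – GDP detection by fluorescence polarization · Benchmarks – No-Arfgap1 wells (100%) versus DMSO full-reaction wells (0%) · Repeats – single replicate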
NRP1-CendR mod = alters CendR peptide binding to human NRP-1; O14786; FAM-RPARPAR peptide binding to NRP-1, fluorescence polarization; inhibition, % at 25 µM; hit rate 0.85% among 360,000; AID 602438;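 active means inhibition or corrected inhibition above about 18%, plus a signal ratio from 0.5 to 1.5, limit read from the data, passing the limit was not always enough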
Target sequence (O14786 whole entry, looked up): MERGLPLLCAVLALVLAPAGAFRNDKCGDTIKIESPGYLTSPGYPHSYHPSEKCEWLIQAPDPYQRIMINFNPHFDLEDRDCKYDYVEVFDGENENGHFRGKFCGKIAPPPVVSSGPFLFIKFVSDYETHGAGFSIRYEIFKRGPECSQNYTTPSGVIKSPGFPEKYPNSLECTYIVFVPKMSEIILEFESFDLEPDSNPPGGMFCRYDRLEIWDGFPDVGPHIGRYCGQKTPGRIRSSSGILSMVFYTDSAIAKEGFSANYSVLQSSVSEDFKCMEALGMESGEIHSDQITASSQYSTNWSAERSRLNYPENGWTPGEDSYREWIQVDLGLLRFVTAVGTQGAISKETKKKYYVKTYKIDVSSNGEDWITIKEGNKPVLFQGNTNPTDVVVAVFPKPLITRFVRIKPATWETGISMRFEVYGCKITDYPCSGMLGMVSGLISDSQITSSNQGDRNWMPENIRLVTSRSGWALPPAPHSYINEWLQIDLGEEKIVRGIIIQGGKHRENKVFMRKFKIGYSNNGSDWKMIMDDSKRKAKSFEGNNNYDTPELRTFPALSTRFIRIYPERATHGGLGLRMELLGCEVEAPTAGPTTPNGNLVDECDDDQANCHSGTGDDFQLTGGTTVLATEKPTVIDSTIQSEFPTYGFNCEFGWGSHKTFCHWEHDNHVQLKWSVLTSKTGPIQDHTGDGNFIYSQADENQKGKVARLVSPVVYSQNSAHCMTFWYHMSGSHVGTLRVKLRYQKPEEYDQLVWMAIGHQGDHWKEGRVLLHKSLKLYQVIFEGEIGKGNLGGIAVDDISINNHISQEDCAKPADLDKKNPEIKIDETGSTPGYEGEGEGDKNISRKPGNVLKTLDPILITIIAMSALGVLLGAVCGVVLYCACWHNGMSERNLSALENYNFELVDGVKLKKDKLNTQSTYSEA
* hit, by the source's call; nt = not tested or not shown.

SMILES	Exocytosis inh	ASAP1 GAP inh	V-ATPase pH	ARFGAP1 inh	NRP1-CendR mod
CN(C)S(=O)(=O)c1ccc(C(=O)NC(=O)CSc2nncs2)cc1	3	6	2	9	14
Cc1cc(N2CCNC[C@H]2C)ccc1N1CCS(=O)(=O)CC1	nt	5	nt	-6	nt
COc1ccc(Cl)cc1-c1cc(C(=O)NCc2ccc(F)cc2)[nH]n1	31	-2	nt	14	-7
O=C(NNC(=O)c1cc(S(=O)(=O)N2CCOCC2)c(Cl)cc1Cl)c1ccccc1F	-1	0	-2	-9	17*
CSC(SC)=C(C#N)C(=O)c1ccccc1	56*	-8	1	-6	-6
COc1ccc(S(=O)(=O)N2CCCCC2c2cc(C(=O)Nc3ccc(OC)cc3C)no2)cc1 (configuration not stated)	-2	0	nt	0	45*
Cc1noc(C)c1NC(=O)Nc1cccc2c1O[C@H](CN(C)C(=O)NC1CCCCC1)[C@@H](C)CN([C@H](C)CO)C2=O	2	-8	-1	-5	25*
O=C(CSc1ccccn1)N/N=C/C=C/c1ccccc1	-1	5	-3	1	22*
CC/C(O)=C(/C#N)c1nnc2n1CCCCC2	0	9	5	3	0
CCCc1nc2ccccc2c(C(=O)OCC(=O)Nc2cccc(S(=O)(=O)N3CCOCC3)c2)c1CC	4	5	4	28*	2
COc1cc(NC(=O)c2cccnc2)ccc1-c1cc2ccccc2oc1=O	nt	-8	nt	5	nt
CCOC(=O)C1=C(Cc2ccc(Cl)cc2)C(=O)c2ccccc2C1=O	93*	nt	-3	nt	-11
N#Cc1ccc(CSc2nnc(-c3c[nH]c4ccccc34)n2-c2ccccc2)cc1	96*	-8	6	6	4
CCCCOC(=O)CCn1c(=S)oc2ccccc21	-3	-8	2	1	53*
CC(NC(=O)COc1ccccc1)C(=O)NCc1ccc(S(N)(=O)=O)cc1 (configuration not stated)	4	1	-6	5	-10
CCOC(=O)C1CCN(CC(C)(C)NS(=O)(=O)c2ccccc2)CC1	-10	5	4	-2	-6
CCn1cc(C(=O)NCc2cccs2)c(=O)c2ccc(C)nc21	7	-3	4	4	28*
CC(Nc1ccc2ccccc2c1)C(=O)N/N=C/c1ccncc1 (configuration not stated)	-2	-4	-4	-5	25*
Cn1c(=O)c2[nH]c(NCCCN3CCOCC3)nc2n(C)c1=O	-1	0	-2	4	22*
Cn1cnc2cc(NC(=O)c3ccco3)ccc21	2	3	0	-6	24*
Cc1cccc(NS(=O)(=O)c2ccc(NS(=O)(=O)c3cccs3)cc2)c1	-11	-9	2	-10	-14
O=C(Cc1ccccc1)Nc1ccccc1Sc1ccccc1	3	-6	2	20	4
CC(O)[C@H]1CC[C@H]2[C@@H]3CC[C@H]4C[C@@H](O)CC[C@]4(C)[C@H]3C(=O)C[C@]12C (some centres not stated)	-8	7	-2	12	26*
CC(C)c1ccc(NC(=O)CN2C(=O)NC3(CCCC3)C2=O)cc1	18	12	4	5	24*
CCCC(=O)OC[C@H]1CN(C2CCCC2)S(=O)(=O)c2c(Oc3ccc(C(C)(C)C)cc3)cccc2O1	nt	-2	nt	-1	nt
SMILES	Exocytosis inh	ASAP1 GAP inh	V-ATPase pH	ARFGAP1 inh	NRP1-CendR mod
CCOc1ccc(NC(=O)C2CC3CCC2C3)cc1 (configuration not stated)	-2	-12	-1	-11	28*
COc1ccccc1C(=O)N1CCN(C(=O)[C@@H](Cc2ccccc2)NC(=O)[C@H]2O[C@@H](n3ccc(N)nc3=O)[C@H](O)[C@@H]2O)CC1	nt	-3	nt	-12	nt
Cc1nc2c(-c3ccc(F)cc3)c(C)nn2c(C)c1CCC(=O)N1CCN(c2ccc(F)cc2)CC1	-4	5	-8	1	0
O=C(OCc1ccccc1)c1cnc(Cl)c(Cl)c1	0	0	4	11	19
COC(=O)c1ccccc1NC(=O)c1ccccc1OC	-1	1	2	0	-1
Cc1ccc(NNS(=O)(=O)c2ccc(C)cc2)cc1	4	-5	-6	-7	28*
CS(=O)(=O)c1ccccc1C(=O)Nc1ccc(-c2nc3ccccc3[nH]2)cc1	-4	-2	1	13	11
CCOc1cc(/C=N\Nc2ncc(F)c(N3CCOCC3)n2)ccc1Oc1nc(Cl)ncc1F	83*	15	5	-2	-2
CCC1CCCCN1C(=S)Nc1ccc(OC(F)F)cc1 (configuration not stated)	-2	3	3	1	27*
O=C(C1=C[C@H](c2csc3ccccc23)C[C@H](OCCCCO)O1)N1CCN(Cc2ccccc2)CC1	-6	-9	4	2	27*
COc1cc(NCc2ccccc2)c2ncn(Cc3ccccc3)c2c1	-2	-1	14*	3	-2
O=C(O)c1ccc(NC(=S)NC(=O)c2cncc(Br)c2)cc1	3	4	-3	5	14
C#CCn1c(=NC(=O)c2sc3ccccc3c2Cl)sc2cc(S(N)(=O)=O)ccc21	-2	11	1	82*	-11
COC(=O)C1=C(C)N(Cc2ccc(C(F)(F)F)cc2)C(=NCc2ccccc2)NC1c1cccc(F)c1 (configuration not stated)	nt	-8	nt	2	nt
CCC(C)NCC(=O)Nc1ccc(-c2nc3cc(NC(=O)CNC(C)CC)ccc3o2)cc1 (configuration not stated)	0	20	1	8	9
COC(=O)C[C@H]1c2cc(F)ccc2S(=O)(=O)N1C(C)C	-9	-6	8	-6	26*
COc1ccc(C#Cc2c(-c3ccccc3OC)oc3ccccc23)cc1	nt	6	nt	6	nt
COc1ccc(NC(=O)/C(Cl)=C(/Cl)S(=O)(=O)Cc2ccccc2)cn1	100*	11	4	16	-2
COC(=O)C1=C(C)N(Cc2ccc(F)cc2)C(=S)NC1c1cccc(Br)c1 (configuration not stated)	nt	8	nt	17	nt
COc1ccc(C/C(C)=N/NC(=S)Nc2ccc(Cl)cc2)cc1	-3	-4	0	8	41*
O=C(N/N=C1\CCSc2ccc(F)cc21)c1cccnc1	-1	-4	0	24	0
COc1ccc(-c2c(C(=O)c3ccccc3)[nH]c(N)c2C(=O)NCCc2c[nH]c3ccccc23)cc1	nt	-6	nt	8	nt
CCOc1ccc(CCNC(=O)c2ccc(F)c(S(=O)(=O)N3CCOCC3)c2)cc1OCC	1	1	1	-17	23*
CCOC(=O)c1c(NC(=O)c2cccs2)sc2c1CC(C)(C)OC2	67*	5	1	-9	-3
COC/C=C/C1=CC2=CC(=O)C(C)(OC(=O)c3cnc4ccccc4n3)C(=O)C2=CN1Cc1ccccc1 (configuration not stated)	-4	-11	1	-9	25*
COC(=O)C1=C(C)N(Cc2cccc(C(F)(F)F)c2)C(=NCc2ccc3c(c2)OCO3)NC1c1ccc(F)cc1 (configuration not stated)	nt	-5	nt	12	nt
O=C(NCc1ccccc1)c1nc[nH]c1C(=O)N1CCN(c2ccccc2)CC1	16	-4	0	4	30*
Cn1c(CNC(=O)c2ccccc2F)nnc1SCC(=O)c1ccccc1	-15	-6	-1	11	27*
